In the library only some 4.1% were active in any assay of this set; here they are far more common.
NS3 helicase inh: HCV NS3 helicase inhibition. NS3 helicase DNA unwinding, Cy5 molecular beacon fluorescence. inhibition, % at 10.9 µM. 290,000 tested, 0.56% active. AID 1800;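 active = inhibition above the mean of all tested compounds plus 3 SD, set per campaign, cut at about 35% in these data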
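Measured by: Cy5 fluorescence, 0 and 60 min reads / Assay system: NS3 helicase fragment of HCV / Control set: low DMSO, high thioflavine S at 110 µM / Times: 1 h reaction at 25 °C, ATP-initiated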
FID counter: counter-screen for HCV NS3 helicase inhibitors: DNA intercalator displacement. DNA fluorescent intercalator displacement, fluorescence. inhibition, % at 7.9 µM. 290,000 tested, 0.17% active. AID 1845; in the data active = inhibition above about 37%;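 also: higher means more ethidium bromide displaced from hairpin DNA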
T cruzi inh: T. cruzi replication inhibition; 300,000 tested, 1.4% active; inhibition, % (no concentration beside the values); AID 1885; T. cruzi beta-gal in NIH3T3, luminescence, 90 h;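 active = mean inhibition across valid replicates above about 55%, limit read from the data; inconclusive = mean below that limit but half or more replicates reach it; inactive = mean below it, under half of replicates reach it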;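 also: signal also drops with host cell toxicity which is not excluded here; higher percent means less beta-gal luminescence so fewer parasites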
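Material: NIH/3T3 host cells with β-galactosidase reporter T. cruzi; Input: 5,000 host fibroblasts per well; Medium: DMEM, 2% fetal bovine serum; Compound: 50 nL DMSO compound solution per well; Schedule: 3 h host attachment, then at least 90 h co-culture; Detection: luminescent β-galactosidase signal after 60 min lysis.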
MEKK3 PB1 HTS: raises or lowers MEK5 binding to the human MEKK3 PB1 domain; binding response (% of control), % at 10 µM; AID 1529; bead-based flow cytometry, Alexa488-MEK5 binding to MEKK3; actives lie on both sides; 0 = blocked by unlabeled MEK5, 100 = vehicle; Q99759; 290,000 tested, 1.4% active;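 active = binding response more than 3 SD above or below the average of its plate-row segment, actives on both sides; inconclusive = wells at one plate position flagged as instrument error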;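 also: Alexa488 bead fluorescence after subtracting the streptavidin-only scavenger bead signal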
Target sequence (Q99759 whole entry, looked up, the tested form may be a part): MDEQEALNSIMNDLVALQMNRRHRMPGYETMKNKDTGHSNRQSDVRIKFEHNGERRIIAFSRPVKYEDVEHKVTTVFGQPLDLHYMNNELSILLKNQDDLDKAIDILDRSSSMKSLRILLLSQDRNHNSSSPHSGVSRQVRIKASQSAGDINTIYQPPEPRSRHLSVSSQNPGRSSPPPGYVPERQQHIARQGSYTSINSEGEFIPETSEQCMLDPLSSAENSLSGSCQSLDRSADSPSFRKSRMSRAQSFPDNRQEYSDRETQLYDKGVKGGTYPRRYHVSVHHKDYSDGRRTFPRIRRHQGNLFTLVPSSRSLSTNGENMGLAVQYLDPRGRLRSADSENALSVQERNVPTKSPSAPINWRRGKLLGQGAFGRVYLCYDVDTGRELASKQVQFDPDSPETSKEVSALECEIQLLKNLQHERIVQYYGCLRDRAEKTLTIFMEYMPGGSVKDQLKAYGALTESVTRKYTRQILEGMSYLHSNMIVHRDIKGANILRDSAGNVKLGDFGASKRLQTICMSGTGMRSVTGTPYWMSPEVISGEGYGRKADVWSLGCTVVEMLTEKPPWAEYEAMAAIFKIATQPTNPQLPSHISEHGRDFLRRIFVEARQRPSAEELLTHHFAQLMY
MEKK2wt PB1 HTS: raises or lowers MEK5 binding to wildtype human MEKK2 PB1 domain; bead flow cytometry, Alexa488-MEK5 binding to MEKK2 WT; actives lie on both sides; Q9Y2U5; binding response (% of control), % at 10 µM; 290,000 tested, 1.1% active; in the data active = binding response below about 67% or above about 130%; inconclusive = no clear call, values can overlap the other calls; inactive = in between
MEKK2 mut-MEK5: signal of MEK5 binding to mutant human MEKK2 PB1 domain; 290,000 tested, 0.35% active; bead flow cytometry, Alexa488-MEK5 binding to MEKK2 mutant; percent response, % at 10 µM; in the data active = percent response above about 24%, passing the limit was not always enough
MEKK2wt confirm: raises or lowers MEK5 binding to wildtype human MEKK2, retest; bead flow cytometry, Alexa488-MEK5 binding to MEKK2 WT; actives lie on both sides; 5,900 tested, 2.4% active; shares compounds with MEKK3 PB1 HTS; AID 1892; binding response (% of control), % at 10 µM; in the data active = binding response below about 16% or above about 210%; inactive = in between
MEKK2mut confirm: signal of MEK5 binding to mutant human MEKK2, retest. 5,900 tested, 2% active. bead flow cytometry, Alexa488-MEK5 binding to MEKK2 mutant. percent response, % at 10 µM. AID 1893. shares compounds with MEKK3 PB1 HTS; in the data active = percent response mostly above about 71%, no sharp cut-off; inactive = mostly below about 38%;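 also: higher means compound restores mutant binding toward wildtype level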
MEKK3 confirm: confirmation of inhibitors of MEK5 binding to human MEKK3 | AID 1894 | shares compounds with MEKK3 PB1 HTS | bead flow cytometry, Alexa488-MEK5 binding to MEKK3; hits give low values | binding response (% of control), % at 10 µM | 5,900 tested, 1.8% active;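 active = binding response below 72% of control, or above a set upper limit, though filed actives all read lower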;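 also: lower values mean stronger disruption of MEK5 binding to MEKK3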
A number is an active result; – = inactive; ? = inconclusive; · = not tested or not shown; ! = not active in a repeat; [ ] = dose if it differs, or a comment.

SMILES	NS3 helicase inh	FID counter	T cruzi inh	MEKK3 PB1 HTS	MEKK2wt PB1 HTS	MEKK2 mut-MEK5	MEKK2wt confirm	MEKK2mut confirm	MEKK3 confirm
CCOc1ncccc1C(=O)N=C1SCCN1C(=O)c1cccnc1OCC	–	–	–	158.0	–	–	–	–	–
COc1ccc(N(CC(=O)N2CCN(c3ccc(F)cc3)CC2)S(=O)(=O)c2c(C)noc2C)cc1	–	–	–	–	–	–	·	·	·
COc1ccccc1C(=O)Nc1ccc(S(=O)(=O)N2CCOCC2)cc1	–	–	–	–	–	24	–	–	–
CC1CCN(CC(O)CN2c3ccccc3Sc3ccccc32)CC1 (stereo not drawn)	–	–	–	–	–	–	·	·	·
COc1ccc(NC(=O)c2[nH]c(C)c(C(C)=O)c2C)cc1S(=O)(=O)N1CCOCC1	–	–	–	129	–	–	–	–	–
CCOc1cc(CN2CCCC(N3CCc4ccccc4C3)C2)ccc1O (stereo not drawn)	–	–	–	–	–	–	·	·	·
O=C(c1ccc(Cl)cc1)C1CCCN(Cc2cnn(-c3ccccc3)c2)C1 (stereo not drawn)	–	–	61	–	148	–	–	–	–
CCn1c(SCC(=O)Nc2sc3c(c2C#N)CCC(C(C)(C)C)C3)nnc1-c1ccco1 (stereo not drawn)	–	–	–	–	–	–	·	·	·
c1ccc(COc2ccc(OCCCNC3CCCC3)cc2)cc1	–	–	–	–	140	–	–	–	–
Cc1ccc(C(=O)N/N=C2\CCc3ccccc32)c(C)c1	–	–	–	141.0	–	–	–	–	–
COc1ccccc1NC(=O)c1ccc(NC(=O)COC(=O)CC(NC(=O)c2ccccc2Cl)c2ccccc2)cc1 (stereo not drawn)	–	–	–	130.0	–	–	–	–	–
Cc1nnc2sc(-c3ccc(NC(=O)c4ccc(-c5ccc(Cl)cc5Cl)o4)cc3)nn12	–	–	–	77[inhibitor]	–	–	–	–	–
CN(C)S(=O)(=O)c1cccc(NC(=O)CCNC(=O)c2ccccc2Cl)c1	–	–	–	–	–	–	·	·	·
CCCc1c(O)nc(SC2CC(=O)N(c3ccc(C)c(Cl)c3)C2=O)[nH]c1=O (stereo not drawn)	·	·	–	·	·	·	·	·	·
OC(CN1CCCC1)Cn1ccc2ccccc21 (stereo not drawn)	–	–	–	–	146.0	31.0	–	–	–
COc1ccc(-[n+]2c(C)cc(/C=C3\Sc4ccccc4N3C)cc2C)cc1	–	–	–	71.0[inhibitor]	29.0[inhibitor]	–	–	–	–
C=C(C)Cn1c(SCC#N)nc2ccccc2c1=O	–	–	–	82[inhibitor]	–	–	–	–	–
CN1C(=O)NC(c2ccc(O)cc2)C2=C1CN(c1ccc(O)cc1)C2=O (stereo not drawn)	–	–	–	147	–	–	–	–	–
Cc1ccc(C)n1-c1ccc(C(=O)NCc2ccncc2)cc1	–	–	–	50.0[inhibitor]	–	–	–	–	–
CC[C@@H]1CC=C[C@H]2[C@H]1C(=O)N(Cc1ccccc1)[C@H]2c1ccc(OC)c(Cl)c1	·	·	–	–	–	–	·	·	·
O=C(CCS(=O)(=O)c1cc2c(cc1Cl)NC(=O)CO2)NCc1ccc(F)cc1	–	–	–	–	–	–	·	·	·
CCn1ccnc1CNCc1ccc(OCC(O)CN(C)Cc2ccccc2)cc1 (stereo not drawn)	–	–	–	–	138.0	–	–	–	–
CCCOc1ccc(-c2nn(-c3ccccc3)cc2/C=C2\SC(N)=NC2=O)cc1C	–	–	56	129	–	–	–	–	–
O=C(/C=C/c1cn(CC(O)CN2CCCCC2)c2ccccc12)c1ccccc1 (stereo not drawn)	–	–	–	–	141.0	–	–	–	–
O=C(NNC(=O)C1CC2CCC1C2)c1sc2ccccc2c1Cl (stereo not drawn)	–	–	–	149	–	–	–	–	–
SMILES	NS3 helicase inh	FID counter	T cruzi inh	MEKK3 PB1 HTS	MEKK2wt PB1 HTS	MEKK2 mut-MEK5	MEKK2wt confirm	MEKK2mut confirm	MEKK3 confirm
COC(=O)C1=C(NC(=O)c2ccccc2C)CCS1	–	–	–	46.0[inhibitor]	–	–	–	–	–
CNC(=O)/C=C/c1cccc(C(F)(F)F)c1	–	–	–	73.0[inhibitor]	–	–	–	–	–
CCOC(=O)N1CCN(CC(=O)Nc2cc(OCC)ccc2OCC)CC1	–	–	·	–	–	–	·	·	·
CCOc1ccc(C(=O)Nc2sc3c(c2C(=O)OC)CC(C)(C)NC3(C)C)cc1	–	–	–	–	152	–	–	–	–
C=CCc1cc(Cl)ccc1OCCOCCNC(C)CC (stereo not drawn)	–	–	–	–	–	–	·	·	·
CC1CC(O)(Cc2ccccc2)C(C)CN1C (stereo not drawn)	–	–	–	–	–	–	·	·	·
Cc1cccc(N2C(=O)c3cccc(Oc4ccc(Cl)cc4)c3C2=O)c1	–	–	–	130	–	–	–	–	–
O=C1CCc2ccc(OCCCCN3CCN(c4cccc(Cl)c4Cl)CC3)cc2N1	–	–	–	–	177!	–	1.0[inhibitor]	–	1.0
Cc1cc(C(=O)Nc2ccc(C)c(C)c2)n(-c2ccccc2)n1	–	–	–	–	–	–	·	·	·
Cc1c(NC(=S)NC(=O)c2cccc(Br)c2)c(=O)n(-c2ccccc2)n1C	–	–	–	–	–	–	·	·	·
CC(C)NC(=O)Cc1ccc(Br)cc1	–	–	–	–	–	–	·	·	·
Cc1ccc(S(=O)(=O)c2ccccc2)cc1S(=O)(=O)N1CCOCC1	–	–	–	–	–	–	·	·	·
O=C(/C=N/O)NCc1ccncc1	–	–	–	123	–	–	–	–	–
CN(C(=O)Cn1cccc1C1=NC(c2ccccc2)CO1)c1ccccc1 (stereo not drawn)	–	–	–	–	–	–	·	·	·
CCc1ccc(-n2c(C)nc3cc(C(=O)NCc4cccnc4)ccc32)cc1	–	–	–	–	–	–	·	·	·
C=CCNC(=O)NC(=O)CN1C(=O)NC(c2ccccc2)(c2ccccc2)C1=O	–	–	–	–	–	–	·	·	·
CCOC(=O)CSC1=N/C(=C\c2cccnc2)C(=O)N1c1ccc(OC)cc1	–	–	–	–	–	–	·	·	·
C[C@@H](CSc1ccccc1)CN1CC[C@H](NC(=O)OCc2ccccc2)CCC1=O	–	–	–	–	–	–	·	·	·
O=C(c1ccoc1)N1CCC2(CC1)Oc1ccc(Cl)cc1C(=O)C21CC(c2ccccc2)=NO1 (stereo not drawn)	·	·	–	45[inhibitor]	–	–	–	–	–
COc1ccc(C2N(c3ccccc3)CCN2c2ccccc2)cc1O	–	–	–	–	–	–	·	·	·
